Test results reported in PMC7614804 (Journal of medicinal chemistry, 2022).
One block for each compound: values may come before it.

Tests used:
Pa MurB [1] = target: T1, Pa MurB (Pseudomonas aeruginosa, UniProt Q9HZM7); experiment: Isothermal titration calorimetry; type: binding
T1 sequence (Q9HZM7 1-339): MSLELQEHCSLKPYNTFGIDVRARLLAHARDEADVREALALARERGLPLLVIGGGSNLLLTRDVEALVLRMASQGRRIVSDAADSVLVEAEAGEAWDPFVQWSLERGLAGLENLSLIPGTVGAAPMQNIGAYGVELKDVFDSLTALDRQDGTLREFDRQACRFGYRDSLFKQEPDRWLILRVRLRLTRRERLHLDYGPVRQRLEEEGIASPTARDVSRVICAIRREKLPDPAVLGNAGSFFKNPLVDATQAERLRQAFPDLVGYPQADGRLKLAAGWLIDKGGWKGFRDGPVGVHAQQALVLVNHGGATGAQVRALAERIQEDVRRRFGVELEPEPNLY
Procedure, shortened: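 ITC at 25 °C. Pa MurB was dialysed overnight at 4 °C into 25 mM Tris-HCl pH 8.0, 150 mM NaCl; cell and syringe solutions were in the same buffer with 5% DMSO final. Usually 50 μM MurB with 3.0 mM fragment; some runs used 1.0 or 0.5 mM ligand or 200 μM MurB. A 0.4 μL first injection was discarded, then 28 × 1.5 μL every 120 s. One-site fit; LE = −(RTlnKd)/heavy atoms, in kcal/mol per heavy atom.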

Pa MurB [2] = target: T1, Pa MurB; experiment: Surface plasmon resonance; type: binding
Procedure, shortened: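 Pa MurB amine-coupled to a CM5 chip. Running buffer: 10 mM NaPO4 pH 7, 150 mM NaCl, 2% DMSO, 25 °C. Each test compound at 1 mM in running buffer was injected for 30 s at […], with 320 s dissociation. Each was run twice, in reverse orders, with solvent correction. Response units were compared visually with those of the initial pyrazole fragment hit.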

[3] = Table 3, LE = –(RTlnKd)/(number of heavy atoms)
[4] = Table 3, RU of fragment at 1 mM compared with RU of fragment 4, n = 2
[5] = Table 4, LE = −(RTlnKd)/(number of heavy atoms)
[6] = Table 4, RU of fragment at 1 mM compared with RU of fragment 4, n = 2
[7] = Kd(μM) ITC, Table 4, 50 μM MurB, 3.0 mM fragment, fragment 41: 200 μM MurB
[8] = Table 5, LE = −(RTlnKd)/(number of heavy atoms)
[9] = Table 5, RU of compound at 1.0 mM compared with RU of fragment 4, n = 2
[10] = Table 6, RU of fragment at 1.0 mM compared with RU of fragment 4, n = 2
[11] = Table 6, LE = −(RTlnKd)/(number of heavy atoms)

Kd (Pa MurB [1]; Kd(μM) ITC, Table 3, 50 μM MurB, 3.0 mM fragment): 877 ± 154 µM | LE (Pa MurB [1]; [3]): 0.28 kcal/mol per heavy atom | SPR RU>RUf4 1.0 mM (Pa MurB [2]; [4]): no
Structure (SMILES): Cc1c(C(=O)O)nnn1-c1ccccc1 [Fragment 19]

LE (Pa MurB [1]; [3]): 0.34 kcal/mol per heavy atom | SPR RU>RUf4 1.0 mM (Pa MurB [2]; [4]): yes
Structure (SMILES): Cc1cc(C(=O)O)c(C)n1-c1ccccc1 [Fragment 20]

SPR RU>RUf4 1.0 mM (Pa MurB [2]; [4]): no
Structure (SMILES): Cc1nc(C(=O)O)c(C)n1-c1ccccc1 [Fragment 21]

LE (Pa MurB [1]; [3]): 0.28 kcal/mol per heavy atom | SPR RU>RUf4 1.0 mM (Pa MurB [2]; [4]): yes
Structure (SMILES): Cc1cc(C(=O)O)c(C(F)(F)F)n1-c1ccccc1 [Fragment 22]

Kd (Pa MurB [1]; Kd (ITC)): 208 ± 15 µM | LE (Pa MurB [1]; [3]): 0.28 kcal/mol per heavy atom
Structure (SMILES): Cc1c(C(=O)O)cc(CCO)n1-c1ccccc1 [Fragment 23]

LE (Pa MurB [1]; [5]): 0.27 kcal/mol per heavy atom | SPR RU>RUf4 1.0 mM (Pa MurB [2]; [6]): yes
Structure (SMILES): O=C(O)c1cnn(-c2ccccc2Cl)c1C(F)(F)F [Fragment 30]

LE (Pa MurB [1]; [5]): 0.29 kcal/mol per heavy atom | SPR RU>RUf4 1.0 mM (Pa MurB [2]; [6]): yes
Structure (SMILES): O=C(O)c1cnn(-c2ccccc2Br)c1C(F)(F)F [Fragment 31]

LE (Pa MurB [1]; [5]): 0.31 kcal/mol per heavy atom | SPR RU>RUf4 1.0 mM (Pa MurB [2]; [6]): yes
Structure (SMILES): Cc1ccccc1-n1ncc(C(=O)O)c1C(F)(F)F [Fragment 32]

SPR RU>RUf4 1.0 mM (Pa MurB [2]; [6]): no
Structure (SMILES): COc1ccc(-n2ncc(C(=O)O)c2C(F)(F)F)cc1 [Fragment 35]

Kd (Pa MurB [1]; [7]): 208 ± 28 µM | LE (Pa MurB [1]; [5]): 0.23 kcal/mol per heavy atom | SPR RU>RUf4 1.0 mM (Pa MurB [2]; [6]): yes
Structure (SMILES): Cc1cc([N+](=O)[O-])ccc1-n1ncc(C(=O)O)c1C(F)(F)F [Fragment 36]

Kd (Pa MurB [1]; [7]): 99 ± 7.2 µM | LE (Pa MurB [1]; [5]): 0.27 kcal/mol per heavy atom | SPR RU>RUf4 1.0 mM (Pa MurB [2]; [6]): yes
Structure (SMILES): Cc1cccc(-n2ncc(C(=O)O)c2C(F)(F)F)c1C [Fragment 38]

Kd (Pa MurB [1]; [7]): 85.5 ± 8 µM | LE (Pa MurB [1]; [5]): 0.28 kcal/mol per heavy atom | SPR RU>RUf4 1.0 mM (Pa MurB [2]; [6]): yes
Structure (SMILES): Cc1ccc(-n2ncc(C(=O)O)c2C(F)(F)F)c(C)c1 [Fragment 39]

LE (Pa MurB [1]; [5]): 0.26 kcal/mol per heavy atom | SPR RU>RUf4 1.0 mM (Pa MurB [2]; [6]): yes
Structure (SMILES): Cc1ccc(C)c(-n2ncc(C(=O)O)c2C(F)(F)F)c1 [Fragment 40]

LE (Pa MurB [1]; [5]): 0.31 kcal/mol per heavy atom
Structure (SMILES): Cc1cccc(C)c1-n1ncc(C(=O)O)c1C(F)(F)F [Fragment 41]

Kd (Pa MurB [1]; [7]): 60.2 ± 4.4 µM | LE (Pa MurB [1]; [5]): 0.29 kcal/mol per heavy atom | SPR RU>RUf4 1.0 mM (Pa MurB [2]; [6]): yes
Structure (SMILES): O=C(O)c1cnn(-c2c(Cl)cccc2Cl)c1C(F)(F)F [Fragment 42]

LE (Pa MurB [1]; [5]): 0.31 kcal/mol per heavy atom | SPR RU>RUf4 1.0 mM (Pa MurB [2]; [6]): yes
Structure (SMILES): O=C(O)c1cnn(-c2ccc(Cl)c(Cl)c2)c1C(F)(F)F [Fragment 43, 1-(3,4-Dichlorophenyl)-5-(trifluoromethyl)-1H-pyrazole-4-carboxylic Acid]

LE (Pa MurB [1]; [8]): 0.35 kcal/mol per heavy atom | SPR RU>RUf4 1.0 mM (Pa MurB [2]; [9]): yes
Structure (SMILES): Cc1cc(Cl)c(Cl)cc1-n1ncc(C(=O)O)c1C(F)(F)F [Fragment 44]

LE (Pa MurB [1]; [8]): 0.32 kcal/mol per heavy atom | SPR RU>RUf4 1.0 mM (Pa MurB [2]; [9]): yes
Structure (SMILES): Cc1c(-n2ncc(C(=O)O)c2C(F)(F)F)ccc(Cl)c1Cl [Fragment 45]

LE (Pa MurB [1]; [8]): 0.34 kcal/mol per heavy atom | SPR RU>RUf4 1.0 mM (Pa MurB [2]; [9]): yes
Structure (SMILES): Cc1ccccc1-n1c(C)cc(C(=O)O)c1C [Fragment 46]

LE (Pa MurB [1]; [8]): 0.32 kcal/mol per heavy atom | SPR RU>RUf4 1.0 mM (Pa MurB [2]; [9]): no
Structure (SMILES): Cc1cccc(C)c1-n1c(C)cc(C(=O)O)c1C [Fragment 47]

LE (Pa MurB [1]; [8]): 0.33 kcal/mol per heavy atom | SPR RU>RUf4 1.0 mM (Pa MurB [2]; [9]): no
Structure (SMILES): Cc1cc(C(=O)O)c(C)n1-c1ccc(Cl)c(Cl)c1 [Fragment 48]

SPR RU>RUf4 1.0 mM (Pa MurB [2]; [9]): yes
Structure (SMILES): Cc1cc(C(=O)O)c(C)n1-c1cccc(Cl)c1 [Fragment 49]

SPR RU>RUf4 1.0 mM (Pa MurB [2]; [9]): no
Structure (SMILES): Cc1cc(C(=O)O)c(C)n1-c1ccc(Cl)cc1 [Fragment 50]

LE (Pa MurB [1]; [8]): 0.33 kcal/mol per heavy atom
Structure (SMILES): Cc1cc(Cl)c(Cl)cc1-n1c(C)cc(C(=O)O)c1C [Fragment 51]

LE (Pa MurB [1]; [8]): 0.33 kcal/mol per heavy atom
Structure (SMILES): Cc1c(-n2c(C)cc(C(=O)O)c2C)ccc(Cl)c1Cl [Fragment 52]

LE (Pa MurB [1]; [8]): 0.30 kcal/mol per heavy atom | SPR RU>RUf4 1.0 mM (Pa MurB [2]; [9]): yes
Structure (SMILES): Cc1ccccc1-n1c(C)cc(C(=O)O)c1C(F)(F)F [Fragment 53]

LE (Pa MurB [1]; [8]): 0.32 kcal/mol per heavy atom
Structure (SMILES): Cc1cc(Cl)c(Cl)cc1-n1c(C)cc(C(=O)O)c1C(F)(F)F [Fragment 54]

LE (Pa MurB [1]; [8]): 0.31 kcal/mol per heavy atom | SPR RU>RUf4 1.0 mM (Pa MurB [2]; [9]): yes
Structure (SMILES): Cc1c(-n2c(C)cc(C(=O)O)c2C(F)(F)F)ccc(Cl)c1Cl [Fragment 55]

SPR RU>RUf4 1.0 mM (Pa MurB [2]; [10]): no
Structure (SMILES): CS(=O)(=O)NC(=O)c1cnn(-c2ccccc2)c1C(F)(F)F [Fragment 59]

Kd (Pa MurB [1]; Kd (ITC)): 320 ± 60 µM | Kd (Pa MurB [1]; Kd(μM) ITC, Table 6, 50 μM Pa MurB, 3.0 mM fragment): 324 ± 59 µM | LE (Pa MurB [1]; [11]): 0.18 kcal/mol per heavy atom | SPR RU>RUf4 1.0 mM (Pa MurB [2]; [10]): yes
Structure (SMILES): O=C(NS(=O)(=O)c1ccccc1)c1cnn(-c2ccccc2)c1C(F)(F)F [Fragment 60]

LE (Pa MurB [1]; [11]): 0.22 kcal/mol per heavy atom | SPR RU>RUf4 1.0 mM (Pa MurB [2]; [10]): yes
Structure (SMILES): Cc1cccc(C)c1-n1ncc(C(=O)NS(=O)(=O)c2ccccc2)c1C(F)(F)F [Fragment 62]

LE (Pa MurB [1]; [11]): 0.22 kcal/mol per heavy atom
Structure (SMILES): Cc1cc(Cl)c(Cl)cc1-n1ncc(C(=O)NS(=O)(=O)c2ccccc2)c1C(F)(F)F [Fragment 64]
